# Source: PubChem BioAssay
# An excerpt weighted towards active compounds, which were near 3.4% of everything screened.
# VIM-2 inhibitor: blocks Pseudomonas aeruginosa VIM-2 metallo-beta-lactamase; purified VIM-2, nitrocefin hydrolysis, epi-absorbance fluorescence; inhibition, % at 5.6 µM; AID 1527; 0.89% of 290,000 active;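 active = inhibition above the mean of all tested compounds plus 3 SD, cutoff set per screening run, cut at about 7.5% in these data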;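 note: red hydrolysis product quenches plate fluorescence so inhibitors raise well fluorescence; 0% = enzyme with DMSO and 100% = DMSO without enzyme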
# IMP-1 inh-1: inhibitors of Pseudomonas aeruginosa IMP-1 metallo-beta-lactamase | 0.45% of 290,000 active | inhibition, % at 5.6 µM | purified IMP-1, nitrocefin hydrolysis, epi-absorbance fluorescence;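 active = inhibition above the mean plus 3 SD of all compounds in the same screening run, cut at about 4.5% in these data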;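 note: 0% = IMP-1 with DMSO and 100% = DMSO wells lacking enzyme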
#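 Assay system: purified IMP-1; Quantity: IMP-1 0.2 nM before substrate addition; Medium: HEPES buffer pH 7.1 with ZnSO4 and Brij 35; Incubation: 15 min enzyme–compound preincubation, then 25 min nitrocefin reaction, 25 °C; Signal: fluorescence quenching readout, ex 480/em 530 nm; Controls: DMSO with and without IMP-1; Repeats: singlicate testing.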
# MEKK2mut PB1 HTS: signal of MEK5 binding to mutant human MEKK2 PB1 domain; bead flow cytometry, Alexa488-MEK5 binding to MEKK2 mutant; percent response, % at 10 µM; 0.35% of 290,000 active; in the data active = percent response above about 24%, passing the limit was not always enough
# MEKK3 PB1 HTS: modulators (inhibitors or enhancers) of MEK5 binding to human MEKK3 PB1 domain. Q99759. bead-based flow cytometry, Alexa488-MEK5 binding to MEKK3; actives lie on both sides; 0 = blocked by unlabeled MEK5, 100 = vehicle. binding response (% of control), % at 10 µM. 1.4% of 290,000 active. AID 1529;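 active = binding response more than 3 SD above or below the average of its plate-row segment, actives on both sides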;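 note: Alexa488 bead fluorescence after subtracting the streptavidin-only scavenger bead signal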
# MEKK2 WT-MEK5: raises or lowers MEK5 binding to wildtype human MEKK2 PB1 domain; bead flow cytometry, Alexa488-MEK5 binding to MEKK2 WT; actives lie on both sides; binding response (% of control), % at 10 µM; 1.1% of 290,000 active; AID 1531; in the data active = binding response below about 67% or above about 130%
# IMP-1 inh-2: IMP-1 inhibition, counter-screen for VIM-2 inhibitors. shares compounds with VIM-2 inhibitor. purified IMP-1, nitrocefin hydrolysis, epi-absorbance fluorescence. inhibition, % at 5.6 µM. 1,300 tested, under 10 active. AID 1856; call rule not given here;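 note: 0% = enzyme with vehicle and 100% = vehicle without enzyme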
# VIM-2 FRET ctr: counter-screen for VIM-2 inhibitors: epi-absorbance artifacts via FRET; shares compounds with VIM-2 inhibitor; purified VIM-2, CCF2 FRET substrate hydrolysis; inhibition, % at 5.6 µM; 23% of 1,300 active; AID 1857;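 active = inhibition above the mean of all tested compounds plus 3 SD, cut at about 19% in these data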;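 note: 0% = VIM-2 plus DMSO and 100% = no enzyme wells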
# TEM-1 inh: blocks E. coli TEM-1 beta-lactamase in VIM-2 selectivity screen; shares compounds with VIM-2 inhibitor; Purified TEM-1, nitrocefin hydrolysis, epi-absorbance fluorescence; inhibition, % at 5.6 µM; 3% of 1,300 active; AID 1866;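 active = inhibition above that campaign's mean inhibition plus 3 SD, cut at about 0.46% in these data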;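 note: 0% = TEM-1 with DMSO and 100% = TEM-1 with 100 µM potassium clavulanate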
# Target sequence (P62593 whole entry, looked up): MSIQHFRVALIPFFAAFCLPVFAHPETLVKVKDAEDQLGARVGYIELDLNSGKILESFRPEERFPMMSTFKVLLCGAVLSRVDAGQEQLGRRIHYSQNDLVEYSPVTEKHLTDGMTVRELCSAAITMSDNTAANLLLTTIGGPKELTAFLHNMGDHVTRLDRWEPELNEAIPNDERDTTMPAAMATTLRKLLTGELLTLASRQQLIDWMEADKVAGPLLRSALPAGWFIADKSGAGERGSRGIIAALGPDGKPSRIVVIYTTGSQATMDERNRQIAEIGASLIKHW
# VIM-2 inh conf: confirmation of P. aeruginosa VIM-2 metallo-beta-lactamase inhibitors | purified VIM-2, nitrocefin hydrolysis, epi-absorbance | inhibition, % at 5.6 µM | shares compounds with VIM-2 inhibitor | 96% of 1,300 active;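 active = inhibition of the VIM-2 beta-lactamase enzyme above about 11% from the earlier first-round screen, limit read from the data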;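 note: 0% = VIM-2 with DMSO and 100% = buffer wells without enzyme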
# Active calls of the source: *; . = no result given.
SMILES,VIM-2 inhibitor,IMP-1 inh-1,MEKK2mut PB1 HTS,MEKK3 PB1 HTS,MEKK2 WT-MEK5,IMP-1 inh-2,VIM-2 FRET ctr,TEM-1 inh,VIM-2 inh conf
N#CCSc1nc2cc(C(=O)N3CCC(C(N)=O)CC3)ccc2c2nc3ccccc3n12,24*,-1,-4,101,99,-2,1,-4,40*
O=C(Nn1c(O)c(C=C2N=c3ccccc3=N2)sc1=S)c1ccc(Cl)cc1,0,-1,.,.,.,.,.,.,.
COc1ccc(/C=C2\SC(=S)N(CCCC(=O)N3CCN(C)CC3)C2=O)cc1,15*,0,6,106,114,-2,0,-7,27*
Cc1ccccc1-n1ncc2c1CC(C)(C)CC2NC(=O)CCn1cncn1 (stereo not drawn),-3,-2,6,104,100,.,.,.,.
c1ccc2c(Nc3ccc4c(c3)OCCO4)c3c(nc2c1)CCCC3,15*,-1,5,99,114,-3,-5,-2,23*
Cc1c(N2C(=O)CS/C2=N\N=C\c2ccc(Cl)cc2)c(=O)n(-c2ccccc2)n1C,-1,-3,10,101,107,.,.,.,.
CC1(C)CCC(=O)N2CC[C@H]3C[C@H](OC(=O)Nc4ccc5c(c4)OCO5)C[C@@H]1[C@H]32,1,0,-2,100,98,.,.,.,.
CCCSC1=C(C#N)C(c2ccc(Cl)cc2Cl)CC(=O)N1 (stereo not drawn),-2,-5,0,101,98,.,.,.,.
COc1ccc(OC)c(Nc2cc(C)nc3nc(C)nn23)c1,15*,-4,6,104,105,-3,-2,-4,30*
Cc1c(Br)cc(C(=O)OC2CCN(C)CC2)c(C)c1C,13*,0,-3,99,107,-1,2,-5,17*
Cc1csc(NC(=O)CSc2nnc(NC(=O)C3CC(=O)N(c4ccccc4)C3)s2)n1 (stereo not drawn),-4,-1,-2,96,94,.,.,.,.
O=C(N1CCCCC1)N1CCCN(C(=O)N2CCCCC2)CC1,1,-3,2,102,104,.,.,.,.
CCN1C(=O)N[C@@H](c2cccc(C(F)(F)F)c2)C(C(C)=O)=C1C,.,.,2,107,103,.,.,.,.
CCOCC(=O)N1CCN(Cc2ccc3c(c2)OCO3)CC1,0,-1,4,108,109,.,.,.,.
COc1ccc2c(c1OC)c(=O)n1c3ccc(OC(C)C(=O)NCCN4CCOCC4)cc3c3ccnc2c31 (stereo not drawn),18*,0,2,102,104,-1,-5,-9,26*
Cc1ccc(C(=O)O)cc1N1C(=O)c2cccc3cc(Br)cc(c23)C1=O,-1,-1,.,.,.,.,.,.,.
Cc1nc2ccccc2c2oc(C(=O)N3CCN(C4CCCCC4)CC3)cc12,19*,-3,-2,93,99,-2,4,-6,38*
Cc1cc(NC(=O)Cc2ccccc2C)no1,-2,-3,-3,100,102,.,.,.,.
CCOc1cc(C2C(C#N)=C(N)Oc3n[nH]c(CC)c32)ccc1OCCN1CCOCC1 (stereo not drawn),13*,-2,0,95,98,-2,2,-5,8.3*
CC12CCC(c3c(C(=O)O)nn(-c4ccccc4)c31)C2(C)C (stereo not drawn),14*,0,4,102,103,-3,26*,-2,18*
